Measured values as given in paper PMC7181320 (ACS Central Science, 2020).
Entries after “also recorded” stand apart in the source; their conditions may differ. Like-named read-outs stand apart in the source and are kept apart here. One block for each compound: values may come before it.

Columns and labels:
N-His6-FhuD2 = N-His6-FhuD2 (Staphylococcus aureus, UniProt Q7BGA5); experiment: Intrinsic Trp fluorescence quenching binding assay, wild-type N-His6-FhuD2; parameters: species or system S. aureus
Method in brief: (§1)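 Purified SBP constructs, truncated with an N-terminal His6 tag replacing the signal peptide. Binding of the fluorescent desferrioxamine probe, in metal-free and ferric forms, was read as quenching of the protein's intrinsic Trp fluorescence.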

W255A N-His6-FhuD2 = target: T1, W255A N-His6-FhuD2 (Staphylococcus aureus, UniProt Q7BGA5, W279A); experiment: Intrinsic Trp fluorescence quenching binding assay, FhuD2 mutant W255A; parameters: species or system S. aureus; conditions: FhuD2 variant W255A
T1 sequence (Q7BGA5 25-302 W279A): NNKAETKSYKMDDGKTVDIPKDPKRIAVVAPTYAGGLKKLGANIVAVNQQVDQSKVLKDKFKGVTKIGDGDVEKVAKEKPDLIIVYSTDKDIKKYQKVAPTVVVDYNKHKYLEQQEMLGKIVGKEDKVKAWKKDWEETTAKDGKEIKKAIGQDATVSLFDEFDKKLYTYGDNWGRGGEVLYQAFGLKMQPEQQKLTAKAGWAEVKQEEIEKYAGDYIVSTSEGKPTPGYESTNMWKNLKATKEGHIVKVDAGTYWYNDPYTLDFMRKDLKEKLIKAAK

Y169F N-His6-FhuD2 = target: T2, Y169F N-His6-FhuD2 (Staphylococcus aureus, UniProt Q7BGA5, Y193F); experiment: Intrinsic Trp fluorescence quenching binding assay, FhuD2 mutant Y169F; parameters: species or system S. aureus; conditions: FhuD2 variant Y169F
T2 sequence (Q7BGA5 25-302 Y193F): T1 sequence (Q7BGA5 25-302 W279A)

Y106F N-His6-FhuD2 = Y106F N-His6-FhuD2 (Staphylococcus aureus, UniProt Q7BGA5, Y130F); experiment: Intrinsic Trp fluorescence quenching binding assay, FhuD2 mutant Y106F; parameters: species or system S. aureus; conditions: FhuD2 variant Y106F
N-His6-YxeB = N-His6-YxeB (Bacillus subtilis, UniProt P54941); experiment: Intrinsic Trp fluorescence quenching binding assay, wild-type N-His6-YxeB; parameters: species or system B. subtilis
Method in brief: as §1

Y254F N-His6-FhuD2 = target: T3, Y254F N-His6-FhuD2 (Staphylococcus aureus, UniProt Q7BGA5, Y278F); experiment: Intrinsic Trp fluorescence quenching binding assay, FhuD2 mutant Y254F; parameters: species or system S. aureus; conditions: FhuD2 variant Y254F
T3 sequence (Q7BGA5 25-302 Y278F): T1 sequence (Q7BGA5 25-302 W279A)

R175A N-His6-FhuD2 = target: T4, R175A N-His6-FhuD2 (Staphylococcus aureus, UniProt Q7BGA5, R199A); experiment: Intrinsic Trp fluorescence quenching binding assay, FhuD2 mutant R175A; parameters: species or system S. aureus; conditions: FhuD2 variant R175A
T4 sequence (Q7BGA5 25-302 R199A): T1 sequence (Q7BGA5 25-302 W279A)

Y256F N-His6-FhuD2 = Y256F N-His6-FhuD2 (Staphylococcus aureus, UniProt Q7BGA5, Y280F); experiment: Intrinsic Trp fluorescence quenching binding assay, FhuD2 mutant Y256F; parameters: species or system S. aureus
Y167F N-His6-FhuD2 = target: T5, Y167F N-His6-FhuD2 (Staphylococcus aureus, UniProt Q7BGA5, Y191F); experiment: Intrinsic Trp fluorescence quenching binding assay, FhuD2 mutant Y167F; parameters: species or system S. aureus; conditions: FhuD2 variant Y167F
T5 sequence (Q7BGA5 25-302 Y191F): T1 sequence (Q7BGA5 25-302 W279A)

W173A N-His6-FhuD2 = target: T6, W173A N-His6-FhuD2 (Staphylococcus aureus, UniProt Q7BGA5, W197A); experiment: Intrinsic Trp fluorescence quenching binding assay, FhuD2 mutant W173A; parameters: species or system S. aureus; conditions: FhuD2 variant W173A
T6 sequence (Q7BGA5 25-302 W197A): T1 sequence (Q7BGA5 25-302 W279A)

[1] = Apparent KFe measurement by EDTA competition assay; type: physicochemical; conditions: 1.2 equiv EDTA, HEPES buffer pH 7.4
Method in brief: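 Ferric siderophore (ferrioxamine B or E) treated with 1.2 equiv EDTA, with or without stoichiometric FhuD2. Remaining ferric siderophore is followed continuously by absorbance at 427 nm and expressed as relative percentage remaining. Apparent log KFe is calculated from the decay plots. At least two independent trials are run, with standard deviations reported.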

FhuD2 [2] = target: T7, FhuD2 (Staphylococcus aureus, UniProt Q7BGA5); experiment: Intrinsic Trp fluorescence quenching; type: binding; conditions: read-out: app Kd; SD, n = 2; cited from earlier work
R175A = R175A (Staphylococcus aureus, UniProt Q7BGA5, R199A); experiment: Intrinsic Trp fluorescence quenching; type: binding; conditions: read-out: app Kd; SD, n = 2
SBPs (FhuD2 or YxeB) = type: biochemical, S. aureus and B. subtilis; conditions: SBP-catalyzed exchange, FhuD2 and YxeB
Method in brief: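 Truncated SBPs (FhuD2 or YxeB), each expressed with an N-terminal His6 tag in place of the signal peptide, at 100 nM with 4 μM ferric donor (FOB, FOE or human holo-transferrin). Started by adding 2 μM DFO-NBD probe, then fluorescence followed continuously (ex 475 nm; em 565 nm). Percent change in relative emission taken at 15 min against a matching no-SBP reaction.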

Y256F = Y256F (Staphylococcus aureus, UniProt Q7BGA5, Y280F); experiment: Intrinsic Trp fluorescence quenching; type: binding; conditions: read-out: app Kd; SD, n = 2
Y169F = Y169F (Staphylococcus aureus, UniProt Q7BGA5, Y193F); experiment: Intrinsic Trp fluorescence quenching; type: binding; conditions: read-out: app Kd; SD, n = 2
Y106F = Y106F (Staphylococcus aureus, UniProt Q7BGA5, Y130F); experiment: Intrinsic Trp fluorescence quenching; type: binding; conditions: read-out: app Kd; SD, n = 2
Y254F = Y254F (Staphylococcus aureus, UniProt Q7BGA5, Y278F); experiment: Intrinsic Trp fluorescence quenching; type: binding; conditions: read-out: app Kd; SD, n = 2
FhuD2 [3] = target: T7, FhuD2; experiment: Intrinsic Trp fluorescence quenching; type: binding; conditions: read-out: app Kd; SD, n = 2
W255A = W255A (Staphylococcus aureus, UniProt Q7BGA5, W279A); experiment: Intrinsic Trp fluorescence quenching; type: binding; conditions: read-out: app Kd; SD, n = 2
W173A = W173A (Staphylococcus aureus, UniProt Q7BGA5, W197A); experiment: Intrinsic Trp fluorescence quenching; type: binding; conditions: read-out: app Kd; SD, n = 2
FhuD2 [4] = experiment: FhuD2-catalyzed iron exchange from holo-Tf to DFO-NBD with additives; type: biochemical, S. aureus; conditions: 25 mM additive, 4 μM holo-Tf, 2 μM DFO-NBD
Method in brief: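 FhuD2 is a truncated S. aureus construct with the N-terminal signal peptide replaced by an N-terminal His6 tag, used at 100 nM with holo-transferrin as iron donor. The reaction is started by adding the DFO-NBD probe, and fluorescence (ex 475 nm, em 560 nm) is monitored continuously. Quenching is expressed as percentage change relative to a control containing DFO-NBD and FhuD2 without iron donor.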

FhuD2 Y256F (S. aureus) = experiment: other fluorescence titration
[5] = 25 °C; cited from earlier work

Chain of N-His6-YxeB (P54941 21-321): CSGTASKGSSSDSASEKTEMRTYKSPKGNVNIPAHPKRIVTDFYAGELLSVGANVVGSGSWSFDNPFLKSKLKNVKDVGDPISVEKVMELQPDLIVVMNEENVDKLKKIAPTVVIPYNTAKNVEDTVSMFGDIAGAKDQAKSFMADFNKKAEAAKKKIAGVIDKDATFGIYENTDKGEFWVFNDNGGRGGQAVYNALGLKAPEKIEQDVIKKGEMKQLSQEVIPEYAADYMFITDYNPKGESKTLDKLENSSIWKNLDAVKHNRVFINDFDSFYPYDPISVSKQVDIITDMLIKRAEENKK
Chain of human holo-transferrin (P02787 20-698): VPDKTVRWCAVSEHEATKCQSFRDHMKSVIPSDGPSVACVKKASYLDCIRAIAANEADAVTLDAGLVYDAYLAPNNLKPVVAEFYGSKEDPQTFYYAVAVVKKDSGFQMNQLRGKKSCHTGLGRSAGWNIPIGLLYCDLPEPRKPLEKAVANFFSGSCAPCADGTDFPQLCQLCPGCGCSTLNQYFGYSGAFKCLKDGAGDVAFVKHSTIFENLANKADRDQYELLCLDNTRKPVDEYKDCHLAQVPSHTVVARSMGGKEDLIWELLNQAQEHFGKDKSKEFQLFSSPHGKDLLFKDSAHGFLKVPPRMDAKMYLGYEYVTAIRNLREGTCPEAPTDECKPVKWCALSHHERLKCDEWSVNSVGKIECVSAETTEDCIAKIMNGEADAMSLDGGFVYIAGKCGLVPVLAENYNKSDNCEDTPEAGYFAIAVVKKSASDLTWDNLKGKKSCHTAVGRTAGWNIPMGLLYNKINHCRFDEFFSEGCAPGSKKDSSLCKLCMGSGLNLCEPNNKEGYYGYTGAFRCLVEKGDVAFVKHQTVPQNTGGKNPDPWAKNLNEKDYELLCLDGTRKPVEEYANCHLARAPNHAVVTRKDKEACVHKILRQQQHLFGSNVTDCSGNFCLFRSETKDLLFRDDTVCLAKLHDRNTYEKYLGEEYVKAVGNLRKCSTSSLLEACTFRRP

Compound: CC(=O)N(O)CCCCCNC(=O)CCC(=O)N(O)CCCCCNC(=O)CCC(=O)N(O)CCCCCN [DFOB, desferrioxamine B]
Kd (N-His6-FhuD2): 90 ± 10 nM
Kd (W255A N-His6-FhuD2; app Kd): 60 ± 20 nM
Kd (Y169F N-His6-FhuD2; app Kd): 70 ± 10 nM
Kd (Y106F N-His6-FhuD2; app Kd): 80 ± 20 nM
Kd (N-His6-YxeB): 30 ± 20 nM
Kd (Y254F N-His6-FhuD2; app Kd): 50 ± 10 nM
Kd (R175A N-His6-FhuD2; app Kd): 40 ± 9 nM
Kd (Y256F N-His6-FhuD2): 80 ± 30 nM
Kd (Y167F N-His6-FhuD2; app Kd): 60 ± 9 nM
Kd (W173A N-His6-FhuD2; app Kd): 100 ± 50 nM

app Kd (N-His6-FhuD2; wild-type N-His6-FhuD2 100 nM, TBS buffer pH 7.4, one site binding model): nanomolar affinity
apparent log KFe ([1]; no FhuD2): 30.8 ± 0.3
app Kd (N-His6-YxeB; wild-type N-His6-YxeB 100 nM, TBS buffer pH 7.4, one site binding model): nanomolar affinity
Compound: CC(=O)N([O-])CCCCCNC(=O)CCC(=O)N([O-])CCCCCNC(=O)CCC(=O)N([O-])CCCCCNc1ccc([N+](=O)[O-])c2nonc12.[Fe+3] [FO-NBD, ferrioxamine B-2-(4-nitro-2,1,3-benzoxadiazol-7-yl) conjugate]

Compound: CC(=O)N([O-])CCCCCNC(=O)CCC(=O)N([O-])CCCCCNC(=O)CCC(=O)N([O-])CCCCCN.[Fe+3] [FOB, ferrioxamine B]
Kd (W255A N-His6-FhuD2; read-out: app Kd): 60 ± 50 nM
Kd (Y169F N-His6-FhuD2; read-out: app Kd): 40 ± 9 nM
apparent log KFe ([1]; 1:1 stoichiometric complex with FhuD2): 28.5 ± 0.1
apparent log KFe ([1]; no FhuD2): 30.3 ± 0.4
Kd (FhuD2 [2]): 30 ± 6 nM
Kd (R175A): 30 ± 9 nM
Kd (Y106F N-His6-FhuD2; read-out: app Kd): 40 ± 8 nM
ability to serve as ferric iron donor to DFO-NBD (SBPs (FhuD2 or YxeB)): serve as a donor of ferric iron; also recorded: serve as iron donor substrates
Kd (Y254F N-His6-FhuD2; read-out: app Kd): 10 ± 2 nM
Kd (Y256F): 60 ± 10 nM
Kd (Y169F): 40 ± 9 nM
Kd (Y256F N-His6-FhuD2; read-out: app Kd, FhuD2 variant Y256F): 60 ± 10 nM
Kd (Y167F N-His6-FhuD2; read-out: app Kd): 40 ± 6 nM
Kd (W173A N-His6-FhuD2; read-out: app Kd): 60 ± 8 nM
Kd (Y106F): 40 ± 8 nM
Kd (Y254F): 10 ± 2 nM

Compound: O=C1CCC(=O)N(O)CCCCCNC(=O)CCC(=O)N(O)CCCCCNC(=O)CCC(=O)N(O)CCCCCN1.[Fe+3] [FOE, ferrioxamine E]
Kd (FhuD2 [3]): 50 ± 6 nM
Kd (W255A): 30 ± 9 nM
Kd (Y256F): 40 ± 20 nM
Kd (W173A): 90 ± 30 nM
Kd (Y169F): 20 ± 2 nM
Kd (Y106F): 80 ± 10 nM

Compound: O=C([O-])O.[Na+] [NaHCO3]
effect on FhuD2-catalyzed exchange of iron from holo-Tf to DFO-NBD (FhuD2 [4]): no apparent effect

Compound: human holo-transferrin (from UniProt P02787 20-698) (natural protein)
Kd (FhuD2 Y256F (S. aureus)): 70 nM

Compound: transferrin: human ferric holo-transferrin, host iron source and iron donor substrate
Kd (W255A N-His6-FhuD2; read-out: app Kd): 110 ± 80 nM
Kd (Y169F N-His6-FhuD2; read-out: app Kd): 110 ± 20 nM
Kd (Y254F N-His6-FhuD2; read-out: app Kd): 90 ± 20 nM
Kd (R175A N-His6-FhuD2; read-out: app Kd): 110 ± 30 nM
Kd (Y167F N-His6-FhuD2; read-out: app Kd): 80 ± 20 nM
log KFe [5]: ≈ 22
Kd (W173A N-His6-FhuD2; read-out: app Kd): 140 ± 30 nM
